From PubChem BioAssay
Cneo AK release: Cryptococcus neoformans lysis via adenylate kinase release; lysis activity, % at 15 µM; C. neoformans lysis, adenylate kinase release luminescence, 4 h; normalised: neutral wells 0, clomiphene wells 100; 360,000 compounds, 0.2% hits;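 active = mean lysis activity across replicates of at least 80%, whatever share of replicates individually reach that level; inactive = mean lysis activity below 80%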
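Assay system: log-phase C. neoformans yeast / Quantity: yeast cell density of 5 × 10^6 cells/mL / Medium: fresh YPD growth medium / Compound: single dose / Timing: static 4 h at 37 °C with compound, 1 h detection / Measured by: adenylate kinase release luminescence / Read-out: lysis from increased AK signal / Benchmarks: Clomiphene as positive lysis control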
DAGLB inh: diacylglycerol lipase beta (human) inhibition; 340,000 compounds, 0.059% hits; HEK293T DAGLB membrane lysate, EnzChek fluorogenic substrate; inhibition, % at 5.17 µM; AID 504411; in the data active = inhibition above about 34%;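 note: 0% = enzyme with vehicle and 100% = wells lacking enzyme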
Target sequence (Q8NCG7 whole entry, looked up): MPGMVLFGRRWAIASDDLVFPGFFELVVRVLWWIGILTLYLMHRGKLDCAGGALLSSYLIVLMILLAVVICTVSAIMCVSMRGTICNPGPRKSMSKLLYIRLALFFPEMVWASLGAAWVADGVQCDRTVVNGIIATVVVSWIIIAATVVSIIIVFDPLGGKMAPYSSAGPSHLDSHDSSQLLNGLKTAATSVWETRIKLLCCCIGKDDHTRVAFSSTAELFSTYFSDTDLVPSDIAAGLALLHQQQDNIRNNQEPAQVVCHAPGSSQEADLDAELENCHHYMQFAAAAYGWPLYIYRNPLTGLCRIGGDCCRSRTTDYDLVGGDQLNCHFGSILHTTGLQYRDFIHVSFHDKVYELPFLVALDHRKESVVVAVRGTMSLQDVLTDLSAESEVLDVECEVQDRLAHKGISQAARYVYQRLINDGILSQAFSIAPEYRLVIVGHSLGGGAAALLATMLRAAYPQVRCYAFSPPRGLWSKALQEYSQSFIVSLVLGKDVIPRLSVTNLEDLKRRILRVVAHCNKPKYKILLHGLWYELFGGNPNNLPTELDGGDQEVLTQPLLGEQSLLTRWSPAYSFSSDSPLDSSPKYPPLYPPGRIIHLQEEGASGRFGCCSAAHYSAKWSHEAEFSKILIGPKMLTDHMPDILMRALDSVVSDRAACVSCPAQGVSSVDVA
MT1-MMP act inh: blocks activation of human MT1-MMP. P50281. HT1080 RFP-PRO-GFP cells, GFP/RFP ratio fluorescence, overnight; percent of plate control window, DMSO zero. GFP/RFP ratio change, % at 20 µM. 360,000 compounds, 0.061% hits. AID 651647;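 active = GFP/RFP ratio change of at least 30% with cell ATP level not reduced by more than half and red fluorescence within 50% of control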
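Test system: HT1080 cells expressing an RFP-PRO-GFP fluorescent reporter construct / Compound dosing: single-point 20 µM compound, 1% DMSO / Schedule: cells overnight before dosing, compound overnight, 37 °C, 5% CO2 / Evaluation: GFP/RFP fluorescence ratio / Control set: DMSO and RFP-L50D-GFP cell wells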
rRNA inh HTS: selective bacterial rRNA inhibition in E. coli; E. coli WT GFP vs humanized-ribosome RFP mutants, fluorescence, 24 h; stronger effect = lower value; DMSO median 0, no signal -100; GFP signal change (wild-type ribosome), % (test concentration not listed); 350,000 compounds, 1.6% hits; AID 720706;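 active = significant combined selectivity score with lowered wild-type GFP, culture density cut under 30%, mutant RFP and density less affected; inactive = any of these conditions unmet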
iPSC survival up: increases survival of single human iPS cells; AID 602274; 360,000 compounds, 0.044% hits; survival enhancement, % at 20 µM; hiPSC single-cell survival, ATPlite luminescence; 100% = ROCK inhibitor wells, 0% = DMSO; in the data active = survival enhancement above about 18%;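 note: cells exposed to compounds for 16 hours before the ATP read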
SKN-1 block: blocks SKN-1 activity in C. elegans; 360,000 compounds, 0.49% hits; C. elegans VP596 Pgst-4::GFP/RFP ratio, acrylamide-induced, 24 h; inhibition, % at 21.8 µM;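 active = interference check ratio from 0.5 to 1.5 plus GFP to RFP signal ratio inhibition reaching or exceeding a fixed threshold, cut at about 30% in these data, passing the limit was not always enough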
* = called active by the depositor; / = no result given; ! = not confirmed by another sample. This is a sample that favours compounds with a hit; in the whole collection about 1.8% have one here.

SMILES | Cneo AK release | DAGLB inh | MT1-MMP act inh | rRNA inh HTS | iPSC survival up | SKN-1 block
CC(=O)c1sc(N/N=C2\CC3CC2C(C)C3(C)C)nc1C (stereo not drawn) | / | 2 | 1 | -31* | 0 | 9
CCOC(=O)c1c(C)[nH]c(C)c1S(=O)(=O)NCC1CCN(Cc2ccccc2F)CC1 | 0 | -3 | 2 | 5 | 0 | 7
C(=C\c1nc(-c2ccccc2)no1)/c1ccccc1 | -11 | -8 | -5 | -11 | -2 | 29
COc1ccc(NC(=O)Nc2ccc3c(c2)C(=O)N([C@H](C)CO)C[C@@H](C)[C@H](CN(C)S(=O)(=O)c2ccc(Cl)cc2)OCCCC[C@@H](C)O3)cc1 | 87* | / | / | 5 | / | /
Cc1cc(Cl)ccc1C(=O)C1CCCN(C(=O)c2ccoc2)C1 (stereo not drawn) | 1 | -1 | -2 | -25* | 1 | 5
CC1(C)CC(N2CCCCC2)=CC(=[N+]2CCCCC2)C1 | -1 | 0 | -15 | -37* | 2 | -42
COc1ccc(C)c2sc(NC(=O)CCS(=O)(=O)c3ccccc3)nc12 | -1 | 0 | -14 | -31* | 1 | 14
CNC[C@H]1Oc2ccc(NC(=O)Nc3ccc4c(c3)OCO4)cc2CC(=O)N([C@H](C)CO)C[C@@H]1C | 36 | / | / | 1 | / | /
CC(C)C[C@H]1CN([C@@H](Cc2ccc(O)cc2)CN2CCC[C@H]2CN2C(=O)C(=O)NC[C@@H]2Cc2ccc(O)cc2)C(=O)C(=O)N1CCc1ccccc1 | / | / | -1 | -28* | 1 | -14
CCN(C[C@H]1N[C@@](C)(C(=O)OC)[C@H]2C(=O)N(Cc3ccccc3)C(=O)[C@@H]12)S(=O)(=O)c1ccc(C)cc1 | 3 | 1 | 0 | -21* | 4 | 0
CCCC1(C(=O)OCC)NC(c2ccc(N(C)C)cc2)C2C(=O)N(c3ccccc3)C(=O)C21 (stereo not drawn) | 3 | -2 | 3 | / | 7 | 38*
Cn1c(SCC(=O)CC(=O)Nc2ccccc2)nnc1-c1ccc(O)cc1 | 1 | 5 | 3 | -18* | -1 | 13
O=C(Nc1ccncc1)c1c(F)c(F)c(F)c(F)c1F | 0 | -3 | -2 | -13 | 44* | -3
CCCCn1nnnc1NCc1ccc(C)cc1 | 3 | -3 | 2 | 6 | 0 | 11
Cc1cc(/C=C2/C(=O)N(C)C(=S)N2C)c(C)n1C1CC1 | 2 | 1 | -14 | 8 | -1 | 20
COCC(=O)N1CC2(CCN(C(=O)NC(C)C)CC2)c2c(n(C)c3cc(OC)ccc23)[C@H]1CO | / | / | / | 0 | / | /
COc1cccc(/C=N/NC(=O)CSc2cccc3cccnc23)c1 | 0 | -4 | 6 | -12 | 0 | 5
CC1=C(C#N)C(=O)NC(=O)/C1=C\c1ccc(-c2cc(C)c(C)cc2[N+](=O)[O-])o1 | 0 | 9 | 1 | -34* | 0 | -7
CC(=O)Nc1ccc(S(=O)(=O)N(Cc2cccnc2)Cc2cc3ccccc3[nH]c2=O)cc1 | 0 | 1 | -16 | -6 | 1 | 15
O=C(N/N=C/c1c[nH]c2ccc(Br)cc12)C1CC1 | / | 4 | 5 | -34* | 0 | -4
CC(C)NC(=O)Nc1ccc2c(c1)C(=O)N([C@H](C)CO)C[C@H](C)[C@H](CN(C)C(=O)Nc1ccccc1)OCCCC[C@H](C)O2 | 3 | / | / | 3 | / | /
Cc1ccc(-n2nc(C)c3c(C)cc(=O)[nH]c32)cc1 | 0 | -3 | -4 | / | 22* | -4
COc1ccc2c(CC(=O)Nc3ccccc3N3CCOCC3)coc2c1 | -2 | -2 | -1 | -27* | 0 | -11
COc1cccc(-c2ccc3c(c2)[C@@H]2[C@@H](CCN2C(=O)Nc2ccccc2OC)[C@@H](CO)N3C)c1 | 4 | / | / | -9 | / | /
C[C@@H]1CN([C@@H](C)CO)C(=O)Cc2cc(NC(=O)Nc3ccc4c(c3)OCO4)ccc2O[C@H]1CN(C)Cc1ccc(C(=O)Nc2ccccc2N)cc1 | 0 | / | / | -6 | / | /
SMILES | Cneo AK release | DAGLB inh | MT1-MMP act inh | rRNA inh HTS | iPSC survival up | SKN-1 block
Cc1noc(C)c1NC(=O)N(C)C[C@@H]1Oc2ccc(NC(=O)Cn3cnnn3)cc2CC(=O)N([C@H](C)CO)C[C@H]1C | -1 | / | / | 0 | / | /
CNC[C@@H]1Oc2ncc(C#CCC(C)C)cc2C(=O)N([C@H](C)CO)C[C@@H]1C | / | / | / | 5 | / | /
O=C(CN1CCN(S(=O)(=O)N2CCCCC2)CC1)Nc1cc(Cl)cc(Cl)c1 | -2 | -6 | 3 | -11 | 0 | 37*
CCOc1cc(/C=C2\N=C(C)OC2=O)cc(Br)c1OCCc1ccccc1 | -1 | 2 | 2 | -24* | -2 | 1
CCCC#Cc1ccc2c(c1)O[C@H](CN(C)Cc1ccc3c(c1)OCO3)[C@H](C)CN([C@@H](C)CO)S2(=O)=O | 22 | / | / | -1 | / | /
C=CCNc1ncnc2sc(SC)nc12 | -1 | -2 | -3 | 7 | 2 | 50*
O=C(Nc1ccc(Cl)c(Cl)c1)Nc1ccon1 | -19 | 2 | -8 | -10 | 0 | 46*
CC1=NN(c2ccccc2)C(=O)C1C=Nc1ccccc1O (stereo not drawn) | / | 3 | 0 | -19* | 0 | 10
Cc1cc(Cl)ccc1NC(=S)N1CCN(C(=O)c2ccco2)CC1 | -1 | 0 | 4 | -37* | 0 | -3
CCC(C)(C)NC(=O)C(c1cccn1C)N(C(=O)Cn1nnc2ccccc21)c1ccc(OC)cc1OC (stereo not drawn) | -2 | 2 | -5 | / | -4 | 43*
COc1ccc(NC(=O)COC(=O)C23CCC(=O)N2c2ccccc2S3)cc1 (stereo not drawn) | 1 | 0 | 6 | / | -1 | -25
Cc1ccccc1CSCC(=O)Nc1ccccc1Br | -3 | -8 | -2 | -23* | 2 | 9
Cc1ccc(C23CC4CC(CC(C(=O)N(C)C)(C4)C2)C3)cc1 | 1 | -3 | 3 | -12 | 0 | -10
Cc1ccccc1NNC(N)=S | / | 1 | 0 | 10 | 0 | 0
COc1ccc(CN(C)C[C@H]2OCCCC[C@@H](C)Oc3ccc(NC(=O)c4ccncc4)cc3C(=O)N([C@@H](C)CO)C[C@H]2C)cc1 | 2 | / | / | -4 | / | /
Oc1cccc2c(NC(=S)Nc3ccc(SC(F)F)cc3)cccc12 | / | 3 | -26 | -41* | -3 | 4
Cc1ccc(S(=O)(=O)N(C)C[C@H]2OCCCC[C@H](C)Oc3ccc(NC(=O)CCC(F)(F)F)cc3C(=O)N([C@@H](C)CO)C[C@H]2C)cc1 | 0 | / | / | 0 | / | /
COc1ccc(S(=O)(=O)N2CC[C@@H]3[C@@H](CO)Nc4ccc(C5=CCCCC5)cc4[C@@H]32)cc1 | / | / | / | -1 | / | /
C[C@@H]1CN([C@@H](C)CO)S(=O)(=O)c2ccc(-c3ccccc3)cc2O[C@H]1CN(C)C(=O)C1CCCCC1 | 112* | / | / | -11 | / | /
